Series [1] has as its target Adenosylhomocysteinase (Bos taurus) (UniProt Q3MHL4). The series can be described thus: Percentage enzyme activity remaining was measured by the inhibition S-adenosyl-L-homocysteine hydrolase from bovine liver at 0.01 uM.
Series [2] relates to L5178Y. The series can be described thus: Effect of compound on spermidine(SPD) polyamine pool in L5178Y murine leukemia cells expressed in terms of nmol/10e6 cells. In kind it is functional, Mus musculus.
Series [3] has as its system L1210. The series can be described thus: The concentration required to inhibit cell growth by 50% was measured on L1210 Leukemic cell line of mouse(48h after exposure). In kind it is functional, cell-based. The conditions noted are these: L1210, 48 h. In a few lines:
(§1)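 Suspension cultures in RPMI 1640 with 10% Nu Serum, seeded at 0.3×10^5 cells/mL. Compounds were dissolved fresh in DMSO, diluted in serum-free medium, and tested at 0.1-1000 µM for 48 h (about 4 doublings). Cells were counted by Coulter counter and the 50% growth-inhibitory concentration determined.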

The subject of the next series is CCRF-CEM. The series can be described thus: The concentration required to inhibit cell growth by 50% was measured on human CCRF-CEM cells (96h after exposure). In kind it is functional, cell-based. In a few lines: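 CCRF-CEM cells grown in 10% horse serum, seeded at 0.3×10^5 cells/mL. Compounds were freshly dissolved in DMSO, diluted in serum-free medium, and tested at 0.1-1000 µM for 96 h (about 4 doublings). Cells were counted by Coulter counter and the concentration giving 50% growth inhibition determined.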

Series [4] deals with L5178Y. Briefly: Effect of compound on putrescine(PUT) polyamine pool in L5178Y murine leukemia cells expressed in terms of nmol/10e6 cells. Format: functional, Mus musculus.
In series [5] the test system is L1210. Briefly: Effect of compound on spermidine(SPD) polyamine pool in L1210 murine leukemia cells expressed in terms of nmol/10e6 cells. In kind it is functional, Mus musculus.
Series [6] concerns L5178Y. Briefly: Effect of compound on spermine(SPM) polyamine pool in L5178Y murine leukemia cells expressed in terms of nmol/10e6 cells. In kind it is functional, Mus musculus.
The subject of the next series is MOLT-4. Briefly: The concentration required to inhibit cell growth by 50% was measured on human MOLT-4 cells (96h after exposure). The conditions noted are these: MOLT-4, 96 h. In kind it is functional, cell-based. In a few lines: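 MOLT-4 suspension culture in RPMI 1640 with 10% Nu Serum, seeded at 0.3×10^5 cells/mL. Compounds were freshly dissolved in DMSO, diluted in serum-free medium, and tested at 0.1-1000 µM for 96 h (about 4 doublings). Cells were counted electronically (Coulter) and the 50% growth-inhibitory concentration determined.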

For series [7], the system named is L1210. The series can be described thus: Effect of compound on putrescine(PUT) polyamine pool in L1210 murine leukemia cells expressed in terms of nmol/10e6 cells. Format: functional, Mus musculus.
The target of series [8] is T1, S-methyl-5'-thioadenosine phosphorylase (Mus musculus) (UniProt Q9CQ65).
T1 sequence (whole entry): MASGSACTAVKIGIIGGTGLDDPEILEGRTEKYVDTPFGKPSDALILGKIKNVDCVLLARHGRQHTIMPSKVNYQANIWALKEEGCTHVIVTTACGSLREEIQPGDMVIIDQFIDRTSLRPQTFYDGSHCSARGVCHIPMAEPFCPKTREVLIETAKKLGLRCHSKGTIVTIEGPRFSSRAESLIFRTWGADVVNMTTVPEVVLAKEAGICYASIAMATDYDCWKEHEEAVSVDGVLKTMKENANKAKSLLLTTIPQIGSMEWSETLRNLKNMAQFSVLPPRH
The series can be described thus: The ability to act as substrates for MTA phosphorylase activity was determined by using a mouse liver enzyme preparation. On the set-up: concentration or dose not given beside the values. Format: functional, tissue-based. In a few lines: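 Mouse liver MTA phosphorylase preparation, spectrophotometric assay. The analogue was used as substrate and the absorbance change at λ 305 was read after a 10-min incubation. Activity is expressed relative to MTA as control substrate. Duplicate samples, agreeing within 15%.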

For series [9], the target named is T2, S-methyl-5'-thioadenosine phosphorylase (Mus musculus, UniProt Q9CQ65).
T2 sequence (Q9CQ65 whole entry): T1 sequence (whole entry)
The series can be described thus: The inhibitory constant(Ki) for MTA phosphorylase activity was determined by using a mouse liver enzyme preparation. In a few lines: (§2)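 Mouse liver MTA phosphorylase preparation. Conversion of [methyl-³H]MTA to [methyl-³H]MTRP was measured in the presence of analogue. Ki was derived from Lineweaver-Burk plots. Duplicate samples, agreeing within 15%.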

Series [10] concerns L1210. The series can be described thus: Effect of compound on spermine(SPM) polyamine pool in L1210 murine leukemia cells expressed in terms of nmol/10e6 cells. Format: functional, Mus musculus.
Series [11] deals with L5178Y. The series can be described thus: The concentration required to inhibit cell growth by 50% was measured on L5178Y Leukemic cell line of mouse(48h after exposure). Format: functional, cell-based. In a few lines: as §1
Series [12] relates to L5178Y. The series can be described thus: Effect of compound on putrescine(PUT) polyamine pool in L5178Y murine leukemia cells expressed as nmol/10e6 cells. Format: functional, Mus musculus.
Compound in series [13]: CSC[C@H]1O[C@@H](n2cnc3c(N)ncnc32)[C@H](O)[C@@H]1O
The series can be described thus: The inhibitory constant for MTA phosphorylase activity was determined by using a mouse liver enzyme preparation. In kind it is functional, tissue-based. In a few lines: as §2

Chain of Adenosylhomocysteinase (Bos taurus) (Q3MHL4 whole entry, looked up): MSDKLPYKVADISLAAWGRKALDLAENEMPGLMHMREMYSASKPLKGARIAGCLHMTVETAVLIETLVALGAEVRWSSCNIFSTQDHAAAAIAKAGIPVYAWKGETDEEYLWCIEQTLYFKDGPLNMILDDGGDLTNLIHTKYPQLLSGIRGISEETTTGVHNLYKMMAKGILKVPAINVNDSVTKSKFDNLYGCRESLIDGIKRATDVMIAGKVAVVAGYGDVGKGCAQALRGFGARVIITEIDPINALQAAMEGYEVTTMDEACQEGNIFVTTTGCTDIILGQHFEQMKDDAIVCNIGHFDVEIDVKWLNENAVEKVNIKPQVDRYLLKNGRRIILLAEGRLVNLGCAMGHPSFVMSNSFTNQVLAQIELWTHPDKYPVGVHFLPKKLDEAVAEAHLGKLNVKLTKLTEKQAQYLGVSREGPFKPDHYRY

With `CCCSC[C@H]1OC(n2cnc3c(N)ncnc32)[C@H](O)[C@@H]1O` (some centres not stated), the Activity in series [1] came to 100%; with L5178Y [2] it was 1.18; in the series on L5178Y [4], 0.25 nmol/10e6 cells; in the series on L1210 [5] it was 0.57; with L5178Y [6] it was 1; with L1210 [7], 0.26. In addition, the Activity with L1210 [10] was determined as 0.41. Moreover, the 50% inhibitory concentration (IC50) in the series with L1210 [3] worked out at 1000 µM; in the series with CCRF-CEM, 160 µM; in the series with MOLT-4, 45 µM; in the series on L5178Y [11] it was 500 µM. Moreover, the Control in series [8] was 102%. Further, in series [9], the Ki came to 1.7 µM.

Molecule `Nc1ncnc2c1ncn2C1O[C@H](CSCCBr)[C@@H](O)[C@H]1O` (some centres not stated) registered a Control in [8] of 38%.

For the molecule `CCSC[C@H]1OC(n2cnc3c(N)ncnc32)[C@H](O)[C@@H]1O` (some centres not stated), the Activity in series [1] came to 99%; in the series with L5178Y [2], 1.75; with L5178Y [4], 0.69 nmol/10e6 cells; with L1210 [5], 1.01; in the series on L5178Y [6], 1.29; in the series on L1210 [7], 0.77. In the series on L1210 [10], this molecule returned an Activity of 0.54. Also, the IC50 with L1210 [3] is 800 µM; in the series with CCRF-CEM, 200 µM; in the series with MOLT-4, 20 µM; in the series on L5178Y [11] it was 250 µM. This molecule showed a Control in series [8] of 95%. This molecule also showed a Ki in series [9] of 1.9 µM.

Consider `Nc1ncnc2c1ncn2C1O[C@H](CSCCF)[C@@H](O)[C@H]1O` (some centres not stated), for which the Activity amounted to 102% in series [1]; 1.55 in the series on L5178Y [2]; 0.27 nmol/10e6 cells in the series with L5178Y [4]; 1.95 in the series on L1210 [5]; 1.43 in the series with L5178Y [6]; 0.56 in the series on L1210 [7]. The molecule also registered an Activity in the series with L1210 [10] of 0.86. In addition, the IC50 in the series with L1210 [3] was determined as 150 µM; in the series with CCRF-CEM, 75 µM; in the series on MOLT-4 it was 10 µM; with L5178Y [11], 60 µM. Besides, the Control in series [8] came out at 64%.

As to `CSC[C@H]1O[C@@H](n2cnc3c(N)ncnc32)[C@H](O)[C@@H]1O` [METHYLTHIOADENOSINE], the Activity in series [1] was determined as 101%; with L5178Y [2], 2.79; in the series on L5178Y [12], 1.85; in the series on L1210 [5], 1.22; with L5178Y [6], 0.43; in the series with L1210 [7], 1.93. Further, the Activity in the series with L1210 [10] amounted to 0.19. Also, the half-inhibitory concentration (IC50) in the series with L1210 [3] is 850 µM; in the series on CCRF-CEM, 150 µM; in the series on MOLT-4 it was 11 µM; in the series on L5178Y [11], 200 µM. In [8], this molecule gave a Control of 100%.

`Nc1ncnc2c1ncn2C1O[C@H](CSCCCl)[C@@H](O)[C@H]1O` (some centres not stated): the Control in series [8] came to 35%.

Turning to `Nc1ncnc2c1ncn2C1O[C@H](CSCCO)[C@@H](O)[C@H]1O` (some centres not stated), the Activity with L5178Y [2] worked out at 1.9; with L5178Y [4] it was 0.66 nmol/10e6 cells; in the series on L1210 [5], 1.17; in the series on L5178Y [6] it was 1.5; in the series with L1210 [7], 0.75; with L1210 [10], 0.58. Besides, the IC50 with L1210 [3] was found to be 1000 µM; with CCRF-CEM, 100 µM; with MOLT-4, 40 µM; with L5178Y [11], 500 µM. For the same molecule, in [8], the Control was 34%.

Turning to `Nc1ncnc2c1ncn2C1O[C@H](CSCCCF)[C@@H](O)[C@H]1O` (some centres not stated), the Activity was found to be 97% in series [1]; 1.79 in the series on L5178Y [2]; 0.36 nmol/10e6 cells in the series on L5178Y [4]; 0.99 in the series on L1210 [5]; 1.07 in the series on L5178Y [6]; 0.34 in the series with L1210 [7]. In the series on L1210 [10], this molecule displayed an Activity of 0.44. The IC50 in the series with L1210 [3] came to 600 µM; in the series with CCRF-CEM, 160 µM; with MOLT-4, 25 µM; in the series on L5178Y [11], 600 µM. This molecule also came in with a Control in [8] of 66%. This molecule gave a Ki in series [9] of 4 µM.

B1: S-methyl-5'-thioadenosine phosphorylase (Mus musculus), Q9CQ65 (protein)
chain: T1 sequence (whole entry)
With B1, in series [13], the Michaelis constant (Km) amounted to 1.3 µM.

(Values after ChEMBL document CHEMBL1125934, “Targeting 5'-deoxy-5'-(methylthio)adenosine phosphorylase by 5'-haloalkyl analogues of 5'-deoxy-5'-(methylthio)adenosine” (J Med Chem, 1991).)
